H9c2 TAG inh – reduces triacylglycerol accumulation in H9c2 cells; Nile Red lipid (TAG) fluorescence; cells loaded with 200 µM oleic acid; inhibition, % at 12.5 µM; 230,000 compounds, 0.66% hits; AID 651582;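 active = pattern-corrected inhibition of lipid staining of at least 50% with the nuclear-stain viability signal not falling by more than 50%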
B2AR ag – human beta-2 adrenergic receptor agonism by FAP; P07550; Am2.2-beta2AR cells, FAP receptor internalization, flow cytometry; response, % (concentration not given with the values); 340,000 compounds, 0.43% hits;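 active = response above a set limit, near 3 SD of response in nonfluorescent compounds, cut at about 42% in these data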
Target sequence (P07550 whole entry, looked up): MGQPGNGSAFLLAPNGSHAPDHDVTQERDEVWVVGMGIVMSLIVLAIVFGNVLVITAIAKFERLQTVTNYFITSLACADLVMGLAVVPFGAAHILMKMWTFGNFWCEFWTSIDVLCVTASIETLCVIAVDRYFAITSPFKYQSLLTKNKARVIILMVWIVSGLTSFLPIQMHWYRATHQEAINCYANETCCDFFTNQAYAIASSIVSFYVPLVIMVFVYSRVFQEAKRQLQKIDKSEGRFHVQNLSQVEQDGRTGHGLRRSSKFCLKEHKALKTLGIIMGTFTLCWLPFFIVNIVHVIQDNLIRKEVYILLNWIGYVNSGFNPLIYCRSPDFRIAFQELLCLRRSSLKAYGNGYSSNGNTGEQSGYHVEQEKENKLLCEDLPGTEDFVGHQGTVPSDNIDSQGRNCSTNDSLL
Arr AP2 block – blocks beta-arrestin peptide binding to AP2 adaptin; FITC-arrestin peptide / GST-AP2 beads, flow cytometry; AP2 beta2 appendage carries R879A mutation; inhibition, % at 10 µM; 340,000 compounds, 0.31% hits; AID 504490;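 active = inhibition above a set limit, near 3 SD of compounds lacking own fluorescence, cut at about 54% in these data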
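system = GST-tagged AP2 beta2-adaptin appendage (R879A) on 4 µm glutathione beads | reagent = FITC-labelled arrestin peptide probe, 50 nM final | schedule = compound with beads 12 min RT, then probe 1 h RT | signal = HyperCyt-sampled flow cytometry, FL1 channel, ex 488/em 535 nm | read-out = percent response from loss of bead-bound FITC fluorescence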
NTR1 ag – activates human neurotensin receptor 1. NTR1-U2OS beta-arrestin-GFP spot imaging, agonist mode. 330,000 compounds, 0.17% hits. activation, % at 20 µM;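 active = activation at or above 40% of the spot to cytoplasm intensity ratio, with at least 20 cells analyzed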
GRK2 aptamer HTS – inhibitors of human GRK2 displacing RNA aptamer. AID 488847. P25098. inhibition of aptamer binding, % at 10 µM. 330,000 compounds, 0.59% hits. bead flow cytometry, FAM-aptamer displacement from GRK2;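 active = inhibition of aptamer binding above 40%, roughly 3 SD of noise, on plates passing a quality check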;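 also: median bead fluorescence of bound FAM aptamer so fluorescent compounds give negative values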
Lipid droplet – modulators of hepatic lipid droplet formation. AML12 mouse hepatocytes, oleate lipid droplets, BODIPY imaging. inhibition, % at 6.5 µM. 240,000 compounds, 0.4% hits. AID 1656;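 active = lipid droplet intensity inhibited by at least 50%, with more than 500 cells counted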
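Material – mouse AML12 hepatocyte cell line, fixed after treatment · Compound dosing – one dose, 6.5 µM compound · Times – compound with oleate, overnight · Measured by – Image-based BODIPY and DAPI two-channel analysis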
GRK2 inh confirm – confirmation of human GRK2 inhibitors displacing RNA aptamer | 2,000 compounds, 4% hits | shares compounds with GRK2 aptamer HTS | bead-bound GRK2, FAM-aptamer displacement, flow cytometry | aptamer displacement, % at 10 µM;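 active = aptamer displacement above 40%, near three times the noise of non-fluorescent compounds, on plates passing quality checks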;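 also: negative values mostly reflect intrinsic compound fluorescence rather than true enhancement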
FAM quench CP1 – aptamer fluorescence quenching in GRK2 counter-screen | 2,000 tested, under 10 active | AID 504580 | Carboxyfluorescein RNA aptamer on beads, flow cytometry quenching; hits give low values | shares compounds with GRK2 aptamer HTS | fluorescence response (% of DMSO), % at 10 µM;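 active = compounds that quench the bead-bound fluorescent RNA probe, cutting fluorescence to under half of the solvent control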;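 also: counterscreen run without GRK2 so only probe quenching by compound is measured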
GRK2 confirm 2 – confirmation of human GRK2 inhibitors binding RNA aptamer site | bead-bound GRK2, FAM-aptamer displacement, flow cytometry | inhibition of aptamer binding, % at 10 µM | 360 tested, under 10 active | shares compounds with GRK2 aptamer HTS;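 active = inhibition of aptamer binding above 40%, about triple the noise seen with nonglowing compounds, on plates passing quality control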;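 also: negative values mostly come from compounds that fluoresce themselves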
FAM quench SP – counter-screen for GRK2 binding hits: quenchers of fluorescent RNA aptamer | shares compounds with GRK2 aptamer HTS | carboxyfluorescein RNA aptamer beads, flow cytometry quenching; hits give low values | fluorescence response vs DMSO, % at 10 µM | 360 tested, under 10 active | AID 588494;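 active = response vs DMSO under 50%, meaning signal dropped by over half, treated as fluorescence quencher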;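 also: labelled aptamer on streptavidin beads without GRK2 as a quench counter-screen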
A number is an active result; - = inactive; . = no result given. A selection: hits, their analogues and other compounds. The true share with any hit is near 2%.

SMILES | H9c2 TAG inh | B2AR ag | Arr AP2 block | NTR1 ag | GRK2 aptamer HTS | Lipid droplet | GRK2 inh confirm | FAM quench CP1 | others
O=C(C1COc2ccccc2O1)N1CCN(c2ccc([N+](=O)[O-])cc2)CC1 (configuration not stated) | - | - | - | - | 98 | . | - | -
CC(=O)OCC(OC(C)=O)C(OC(C)=O)C(OC(C)=O)C(=O)Nc1cccc(C)c1 (configuration not stated) | - | - | - | - | - | - | . | .
CCCNC(=O)C1(C)CCCN(CC(=O)c2ccccc2OC)C1 (configuration not stated) | - | . | . | . | . | . | . | .
Cc1cnc(CNC(=O)c2csc(COCCO)n2)cn1 | - | . | . | . | . | . | . | .
Cc1ccc2c(CC(=O)Nc3ccc4nc(N5CCOCC5)sc4c3)coc2c1 | - | . | . | . | . | . | . | .
NC(=O)C[C@H](N)c1cn([C@@H](CC(N)=O)C(=O)N2CCNCC2)nn1 | - | - | - | - | 49.0 | . | - | -
O=C(NCCCN1CCN(c2cccc(Cl)c2)CC1)C1(S(=O)(=O)c2ccc(Cl)cc2)CC1 | - | - | - | - | - | - | - | -
CCOc1ccccc1C1C(C#N)=C(N)Oc2cc(N)ccc21 (configuration not stated) | . | - | - | - | 97 | - | - | -
O=c1[nH]c(Cc2cccc(C(F)(F)F)c2)nc2ccccc12 | . | - | - | - | - | - | - | -
Cc1ccc(Cl)cc1C1=CC(=O)C[C@H](c2ccc(F)cc2)C1 | - | - | - | - | 64 | . | - | -
Cc1csc(NC(=O)c2ccc(S(=O)(=O)N3CCN(C)CC3)cc2)n1 | . | - | - | - | - | - | . | .
O=C(NCc1ccc2c(c1)OCO2)c1cc2ncc(Br)cn2n1 | - | - | - | - | - | - | - | -
COc1cc2nc(-c3cccs3)oc(=O)c2cc1OC | . | - | - | - | 74 | . | - | -
COc1cccc(NC(=O)Nc2ccncc2)c1 | - | - | - | - | - | - | . | .
O=C(CCc1ccc(Oc2cc([N+](=O)[O-])cc([N+](=O)[O-])c2)cc1)NC1CCCC1 | . | - | - | - | 99 | - | - | -
Cc1ccc(OCC(=O)OCc2nc3scc(-c4ccccc4)c3c(=O)[nH]2)cc1C | - | - | - | - | - | . | . | .
O=C1N/C(=C/c2cccn2-c2ccccc2)C(=O)N1Cc1ccc(F)cc1 | . | - | - | - | - | - | . | .
O=C(O)c1ccc2c(c1)[C@@H]1C=CC[C@@H]1[C@H](c1ccccn1)N2 | - | - | - | - | 42 | . | - | -
Cn1c(=O)n(CCc2ccccc2)c2ccccc21 | - | - | - | - | 51.0 | - | - | -
O=C(O)c1c2c(nc3ccc(F)cc13)CCC2 | . | - | - | - | 72.0 | - | - | -
COc1ccc(CC(N)c2csc(NC(=O)c3ccc(OC)cc3)n2)cc1 (configuration not stated) | - | . | . | . | . | . | . | .
O=S1(=O)CCC(N=Nc2c(O)n(Cc3ccccc3)c3ccccc23)C1 (configuration not stated) | - | - | - | - | 66 | - | - | -
Cc1ccc(S(=O)(=O)N2CCC(C(=O)NCCCN3CCCC3=O)CC2)cc1C | . | - | - | - | - | - | . | .
CC(=O)c1c(O)cc(O)cc1O | . | - | - | . | . | . | . | .
Cc1nc2ccccc2c(=O)n1/N=C/c1ccncc1 | - | - | - | - | 83.0 | - | - | -

Screens deposited in PubChem BioAssay by several laboratories.
